High-throughput results deposited in PubChem BioAssay by Broad Institute.
Wnt act = activators of Wnt/beta-catenin signaling; Wnt/beta-catenin reporter cell assay, activator, plate reader; activation, % at 9.35 µM; 300,000 tested, 1.2% active; in the data active = activation above about 30%, passing the limit was not always enough; inconclusive = no clear call, values can overlap the other calls;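 note: 0% = neutral control wells and 100% = positive control wells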
XiGFP reactiv = activators of X-chromosome reactivation in mouse fibroblasts; XiGFP mouse fibroblasts, % GFP-positive cells imaging, 3 d; cells co-treated with 5-aza-dC sensitizer; scaled so ellipticine positive control = 100%; activation, % at 7.58 µM; 360,000 tested, 0.055% active;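 active = mean normalized replicate activation at least 10% and every replicate at or above 10%; inconclusive = only one of the two criteria met; inactive = mean below 10% and not all replicates reach 10%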;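 note: 0% = median of on-plate neutral control wells and 100% = ellipticine 6 µM median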
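Assay system: SV40-immortalized XiGFP fibroblast cells, line 68-5-11; buffer or medium: DMEM plus 5-aza-dC sensitizer; compound: one concentration, pinned; timing: compounds 3 days, fix/stain 15 min at room temperature; benchmarks: positive control ellipticine, 6 µM final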
esBAF inh = inhibitors of esBAF chromatin remodeling in mouse ES cells. Bmi1-luciferase knock-in reporter, 24 h; 100% = twice the neutral-well signal. reporter increase, % at 12.5 µM. 350,000 tested, 2% active; in the data active = activation above about 40%; inconclusive = no clear call, values can overlap the other calls;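 note: 0% = median of the plate's neutral control wells and 100% = double that signal; a rise in the Bmi1 reporter signal indicates esBAF inhibition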
Vif inh = HIV Vif inhibition. HEK293T cells, Vif self-association by quenched fluorescence, imaging, 24 h. inhibition, % at 7.49 µM. 340,000 tested, 0.35% active; in the data active = inhibition above about 50%, passing the limit was not always enough; inconclusive = no clear call, values can overlap the other calls; inactive = below about 31%
MITF act = MITF TRPM1 promoter activation in melanoma cells; SK-MEL-5 TRPM1-promoter luciferase, 24 h; % of positive control, neutral wells = 0; activation, % at 12.5 µM; 300,000 tested, 0.75% active; AID 588334;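 active = mean activation of at least 80% with every replicate also reaching 80%; inconclusive = mean reaches 80% but some replicate falls short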;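 note: 0% = neutral control wells and 100% = parthenolide positive control wells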
The depositor's hits bear a star; ? = inconclusive; . = not tested or not shown; ! = not active in a repeat. Most compounds without a hit are left out; they make up all but 2.6% or so of the library.

SMILES | Wnt act | XiGFP reactiv | esBAF inh | Vif inh | MITF act
COc1cc(CNc2ccc3[nH]c(=O)[nH]c3c2)ccc1OCc1ccc(C)cc1 | 44* | 0 | 55* | -8 | 68
C[C@@H]1CCCCO[C@@H](CN(C)C(=O)Nc2ccc3c(c2)OCO3)[C@H](C)CN([C@@H](C)CO)C(=O)c2cc(NS(=O)(=O)c3cccs3)ccc2O1 | . | 0 | 8 | . | .
O=C(NC1CCC1)[C@@H]1N[C@@H]2c3ccc(-c4cccc(F)c4)c(=O)n3C[C@@H]2[C@H]1CO | . | 0 | -2 | . | .
Cc1ccccc1NC(=O)Nc1ccc(C(F)(F)F)cc1 | 38* | 0 | . | 0 | 38
CSc1nc(-c2ccc(Cl)cc2)nn1S(=O)(=O)c1ccc(Cl)cc1 | -2 | . | 47* | 16 | .
COc1ccc2c(c1OC)C(=O)N(c1cccc(C(F)(F)F)c1)C2 | . | . | 46* | -3 | 121*
CCOC(=O)/C=C1\SCC(=O)N1CC(=O)Nc1ccc2c(c1)CCC2 | 43* | . | 1 | -4 | -9
CC(=O)N1CC(=O)N2[C@H](CO)[C@H](c3ccc(-c4ccc(C)cc4)cc3)[C@@H]2C1 | . | 0 | . | . | .
COc1cc(C)ccc1OCc1cc(C(=O)N2C[C@H]3CC[C@H]2C3)no1 | 10 | 0 | 13 | -2 | 25
C[C@@H]1CN([C@@H](C)CO)C(=O)c2cccc(NC(=O)Nc3ccc(F)cc3)c2O[C@@H]1CN(C)Cc1ccc(-c2ccccc2)cc1 | . | 0 | -3 | . | .
CCSc1nc2ccc(OC)cc2cc1C#N | . | . | 21 | 23 | 77
O=C(c1cc(COc2ccc(F)cc2Cl)on1)N1CC[C@@H]2CCCC[C@H]2C1 | 1 | 0 | 4 | 8 | 14
COc1ccc(C(=O)C(OC(=O)c2ccccc2)c2ccccc2)cc1 (configuration not stated) | 26 | . | 84* | 5 | .
Cc1nn(-c2ccccc2)c(C)c1CN | -1 | 0 | . | -1 | -3
O=C(c1ccco1)N1CCN(Cc2c(Cl)cccc2Cl)CC1 | 9 | 0 | 59* | 4 | 74
CCOCCCn1c(=N)c(S(=O)(=O)c2ccc(C)cc2)cc2c(=O)n3cc(C)ccc3nc21 | 0 | 0 | -8 | 50* | -5
Cc1ccc(S(=O)(=O)Nc2ccc3c(c2)C(=O)N([C@@H](C)CO)C[C@H](C)[C@@H](CN(C)Cc2ccccc2)O3)cc1 | . | 0 | -1 | . | .
CCOC(=O)c1sc(NC(=O)Nc2cccc(Cl)c2)cc1C | 35* | 0 | . | -22 | 60
COc1ccc2c(c1)Cc1sc(NC(=O)c3cccnc3)nc1-2 | 4 | 0 | . | -6 | 33
COc1ccc(-c2nc(CS(=O)CC(=O)NC3CCCC3)c(C)o2)cc1OC (configuration not stated) | 0 | 0 | 6 | 7 | -9
CCCn1cnc2c(SCc3ccccc3F)nc(N)nc21 | -1 | 0 | 53* | 3 | 61
CCCC(=O)n1nc(-c2ccc(Cl)cc2)nc1SC | . | . | 33 | 3 | 40
C[C@H]1CN([C@@H](C)CO)C(=O)c2cc(/C=C/c3ccccc3)cnc2O[C@H]1CN(C)Cc1cncnc1 | . | -1 | 2 | . | .
C[C@@H]1CN([C@H](C)CO)C(=O)c2cccc(NC(=O)CCCCCC(=O)Nc3ccccc3N)c2O[C@@H]1CN(C)CC1CCCCC1 | . | -1 | . | . | .
COc1cc(C)ccc1OCc1cc(C(=O)N(Cc2nccn2C)C(C)C)no1 | 27 | 0 | 94* | -2 | 75
SMILES | Wnt act | XiGFP reactiv | esBAF inh | Vif inh | MITF act
c1ccc(-c2noc(COc3ccc4c(c3)OCO4)n2)cc1 | . | . | 63* | . | 97*
S=C(N=Nc1ccccc1)NNc1ccccc1 | 44* | 0 | 63* | -2 | 32
OC(c1ccccc1)c1nc(-c2cccs2)cs1 (configuration not stated) | 6 | 0 | 49* | 11 | .
C[C@H](CO)N1C[C@H](C)[C@H](CN(C)Cc2ccc3c(c2)OCO3)Oc2ccc(NC(=O)c3ccncc3)cc2C1=O | . | 0 | 1 | . | .
COCC(=O)N1C[C@@H](C)[C@@H](OC)CN(C)C(=O)c2ccc(NS(C)(=O)=O)cc2OC[C@@H]1C | . | 0 | 1 | . | .
N#C[C@H]1[C@@H](c2ccc(C#Cc3cccc(F)c3)cc2)[C@@H](CO)N1C(=O)C1CCC1 | . | 0 | . | . | .
Cc1ccc(NC(=O)Nc2ccc3c(c2)C(=O)N(C)[C@@H]2CC[C@H](CC(=O)O)O[C@@H]2CO3)cc1 | . | 0 | 4 | . | .
C=CCSc1n[nH]c(-c2cccs2)n1 | 5 | 0 | 18 | 7 | 26
COc1ccc(O)c(C(=O)/C=C/c2cc3ccccc3o2)c1 | 1 | . | -11 | 1 | -1
Nc1cnc(Nc2ccc(Br)cc2)nc1N | 2 | 0 | 53* | -8 | 72
COc1cccc(Nc2ncnc3ccccc23)c1 | . | . | 58* | -6 | ?
COc1ccc(C2=NN(C(=O)CN3CCCCC3)C(c3ccc(C)cc3)C2)cc1 (configuration not stated) | -1 | 0 | -1 | 4 | -2
COc1ccc([C@@H](C)NC(=O)c2ccc3oc(C(C)C)nc3c2)cc1 | 18 | 0 | 64* | -2 | 55
N#Cc1ccccc1OCC(=O)NC1CCCCC1 | -1 | 0 | . | 3 | 42
C[C@@H](C(=O)Nc1ccc2c(c1)OCCO2)n1nnc2ccccc2c1=O | 24 | 0 | 57* | 1 | 101*
CC(=O)Nc1ccc(C(=O)Nc2ccc3c(c2)OCO3)cc1 | . | . | -2 | -4 | .
Cc1cc(C)n2c(Br)c(CSc3nc4ccccc4s3)nc2n1 | . | . | 48* | -14 | 71
CO[C@@H]1CC[C@H]2CCN(C)C(=O)[C@@H](C)CN(C)C(=O)c3cc(C#N)ccc3OC[C@@H]1O2 | . | 0 | -2 | . | .
COc1ccc(OC)c2sc(N3CCCCC3)nc12 | 24 | . | 46* | -2 | .
COC1CCN(C(=O)c2ccc3oc(C(C)C)nc3c2)CC1 | 2 | 0 | 8 | 3 | 10
O=C(COc1ccccc1[N+](=O)[O-])Nc1ccc2c(c1)CCC2 | 29 | 0 | 79* | -7 | 111*
CCCSc1nnc(-c2c[nH]c3ccccc23)n1C | -21 | 0 | 44* | -6 | 40
COC(=O)c1ccc(COc2ccc(/C=N/N3CCN(C)CC3)cc2)cc1 | -2 | 0 | . | -3 | 50
Cc1ccc(C2=CC(=O)CC(C)(C)C2=O)cc1 | 0 | 0 | . | . | .
Cc1sc2ncnc(N=Nc3c(O)[nH]c4ccccc34)c2c1C | 10 | 2 | 52* | -18 | 24
COc1ccc2c3c([nH]c2c1)[C@H](CO)N(C(=O)c1ccncc1)CC31CCN(C)CC1 | . | 0 | . | . | .
COCC(C)NC(=O)c1cc(-c2ccc(O)cc2)on1 (configuration not stated) | -4 | 0 | 33 | 2 | .
